By Ki is commonly meant the dissociation constant of the complex between target and ligand, obtained from inhibition or displacement. What is called EC50 is the concentration at which the effect is half-maximal.

Calls of active or inactive are those of the source. No cut-off for these calls is given here.

Test [1] in a line: Displacement of [3H]-WIN55212-2 from HEK293 cell membrane lacking CB1R and CB2R assessed as inhibition constant. It counts as cell membranes, Homo sapiens. The gist of the method:
(§1)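 HEK293 membranes (P2 fractions from independent cultures) incubated with [³H]WIN55212-2 plus increasing concentrations of competitor; specific binding determined by filtration. Ki derived from competition curves, fitted as one or two sites (high and low affinity) where curves were biphasic. n = 3–8 independent membrane preparations, each run in triplicate.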
A general note: In a radioligand displacement assay an active substance lowers the binding of a labelled ligand.

The subject of test [2] is Cell membrane. In words: Displacement of [3H]-WIN55212-2 from HEK293 cell membrane lacking CB1R and CB2R at 1 uM. It counts as subcellular. The conditions noted are these: Homo sapiens.
Test [3] has as its system Cell membrane. As to the kind of experiment: Displacement of [3H]-WIN55212-2 from HEK293 cell membrane lacking CB1R and CB2R assessed as inhibition constant for lower affinity site. The conditions noted are these: Homo sapiens. Format: subcellular. The gist of the method: as §1
For test [4], the system named is Cell membrane. As to the kind of experiment: Displacement of [3H]-WIN55212-2 from HEK293 cell membrane lacking CB1R and CB2R assessed as inhibition constant for higher affinity site. Format: subcellular. The conditions noted are these: Homo sapiens. The gist of the method:
as §1

Test [5] in a line: (§2) Induction of [35S]GTPgammaS binding to HEK293 cell membrane lacking CB1R and CB2R by filtration assay. It counts as cell membranes, Homo sapiens. In short, it runs like this: (§3)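 [³⁵S]GTPγS binding to HEK293 cell membranes stimulated by compound. Gi/o dependence tested by pretreating cultured cells with pertussis toxin (100 ng/ml, 20 h). Where stated, CB1R antagonist […] (1 μM) or CB2R antagonist SR144528 (1 μM) was present. Mean ± SEM of n = 3–4 experiments, each in triplicate.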

Test [6] has as its system HEK293. As to the kind of experiment: Induction of HA-tagged human CB1R internalization in HEK293 cells. Format: functional, cell-based. In short, it runs like this: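 HEK293 cells stably expressing HA-tagged human CB1R exposed to compound at 3 μM. Internalization measured and expressed as % of vehicle control. Antagonism tested with […] (1 μM). Positive control CP55940 (1 μM). Mean ± SEM of 3–5 independent experiments. One-way ANOVA with Bonferroni post-test.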

Test [7] relates to HEK293. In words: Induction of HA-tagged human CB2R internalization in HEK293 cells. It counts as functional, cell-based. In short, it runs like this: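 HEK293 cells stably expressing HA-tagged human CB2R exposed to compound at 3 μM. Internalization measured and expressed as % of vehicle control. Antagonism tested with AM630 (1 μM). Positive control CP55940 (1 μM). Mean ± SEM of 3–5 independent experiments. One-way ANOVA with Bonferroni post-test.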

For test [8], the system named is HEK293. As to the kind of experiment: Induction of [35S]GTPgammaS binding to HEK293 cell membrane lacking CB1R and CB2R in presence of SR144528 by filtration assay. It counts as cell membranes. The conditions noted are these: Homo sapiens. The gist of the method:
as §3

Test [9] concerns Cell membrane. In words: Displacement of [3H]-WIN55212-2 from HEK293 cell membrane lacking CB1R and CB2R in presence of GTPgammaS by filtration assay. Format: subcellular. The note with it: Homo sapiens. The gist of the method:
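HEK293 membranes incubated with [³H]WIN55212-2 and test compound, with or without GTPγS (20 μM). Specific binding determined by filtration assay. Mean ± SEM of n = 3–4 experiments, each in triplicate.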

Test [10] has as its system HEK293. In words: Induction of [35S]GTPgammaS binding to HEK293 cell membrane lacking CB1R and CB2R in presence of SR141716 by filtration assay. It counts as cell membranes. The conditions noted are these: Homo sapiens. The gist of the method: as §3
The subject of test [11] is HEK293. The description is as §2. It counts as cell membranes. The note with it: Homo sapiens. The gist of the method:
as §3

As for `CCCn1cc(C(=O)c2ccc(C)c3ccccc23)c2ccccc21`, the Ki in test [1] stood at 319 nM.

For `Cc1c(C(=O)c2cccc3ccccc23)c2cccc3c2n1[C@H](CN1CCOCC1)CO3`, the result in [2] was inactive.

For the compound `Cc1ccc(C(=O)c2c(C)n(CCN3CCOCC3)c3cc(Cl)cc(Cl)c23)c2ccccc12`, the outcome in test [2] was inactive.

For `Cc1ccc(C(=O)c2c(C)n(CCN3CCOCC3)c3cnccc23)c2ccccc12`, the KiL in test [3] was 2.1 µM. For the same compound, the KiH in test [4] was 5.8 nM.

In the case of `Cc1ccc(C(=O)c2c(C)n(CCN3CCOCC3)c3cc(Cl)ccc23)c2ccccc12`, the Ki in [1] turned out to be 3.5 nM. Also, the EC50 in [5] was 3.5 nM.

On to `COc1ccc2c(c1)c(C(=O)c1ccc(C)c3ccccc13)c(C)n2CCN1CCOCC1`, for which, in test [2], the result was inactive.

Turning to `CC1=C(CCN2CCOCC2)c2ccccc2/C1=C/c1cccc2ccccc12`, the Ki in test [1] worked out at 466 nM.

Take `Cc1ccc(C(=O)c2c(C)n(C)c3ccccc23)c2ccccc12`: the KiL in test [3] was determined as 2.6 µM. In test [4], the KiH was 0.8 nM.

As to `Cc1c(C(=O)c2cccc3ccccc23)c2ccccc2n1C`, the KiL in test [3] was 1 µM. In [4], the KiH is 2.1 nM.

Take `CCn1cc(C(=O)c2ccc(C)c3ccccc23)c2ccccc21`: the Ki in test [1] is 102 nM.

`Cc1ccc(C(=O)c2c(C)n(CCN3CCOCC3)c3ccccc23)c2ccccc12`: in test [3], the KiL was determined as 0.09 µM. In test [4], the KiH was 0.8 nM. In addition, the outcome in test [6] and in test [7] was Active.

`CCn1c(C)c(C(=O)c2ccc(C)c3ccccc23)c2ccccc21`: the result in test [8], in [9], in test [10] and in test [7] was Active. In [3], the KiL was 0.085 µM. For the same compound, the KiH in test [4] came out at 1.5 nM. The compound also returned an EC50 in test [5] of 5 nM. Moreover, the result in [6] was inactive.

Turning to `Cn1cc(C(=O)N2CCCc3ccccc32)c2ccccc21`, the outcome in [2] was inactive.

On to `Cc1ccc(C(=O)c2c(C(F)(F)F)n(CCN3CCOCC3)c3ccccc23)c2ccccc12`, for which the Ki in [1] was determined as 972 nM.

As for `C1=C(CCN2CCOCC2)c2ccccc2/C1=C/c1cccc2ccccc12`, the Ki in [1] amounted to 3400 nM.

For the compound `Cc1ccc(C(=O)c2c(C)n(CC(F)(F)F)c3ccccc23)c2ccccc12`, in test [1], the Ki is 1.8 nM. In addition, the result in test [6] was inactive. Also, in test [7], the result was Active.

Turning to `Cc1ccc(C(=O)c2c(C)n(C3CC3)c3ccccc23)c2ccccc12`, the Ki in test [1] was 118 nM.

As for `CC1=C(CCN2CCOCC2)c2ccccc2/C1=C\c1cccc2ccccc12`, the Ki in test [1] was 466 nM. Besides, in [11], the outcome was Active.

For `Cc1ccc(C(=O)c2c(C)n(CCN3CCOCC3)c3ccc(Cl)cc23)c2ccccc12`, the KiL in [3] was 2.3 µM. Also, the KiH in [4] was found to be 10 nM.

`Cc1ccc(C(=O)c2c(C)n(CCN3CCOCC3)c3ncccc23)c2ccccc12`: the KiL in test [3] worked out at 0.382 µM. Besides, in test [4], the KiH is 0.4 nM. The compound also came in with an EC50 in test [5] of 1.1 nM. Moreover, the outcome in test [6] and in test [7] was Active.

Take `CCn1c(C)c(C(=O)c2ccc(OC)cc2)c2ccccc21`: the result in [2] was inactive.

For the compound `COc1ccc2c(C(=O)c3ccc(C)c4ccccc34)c(C)n(CCN3CCOCC3)c2c1`, the Ki in test [1] was found to be 113 nM. For the same compound, in test [5], the EC50 worked out at 229 nM.

With `Cc1ccc(C(=O)c2c3n(c4ccccc24)CCCC3)c2ccccc12`, the KiL in test [3] is 2.6 µM. Also, the KiH in test [4] was 5.5 nM. The outcome in [6] and in test [7] was Active.

As to `CCCn1c(C)c(C(=O)c2ccc(C)c3ccccc23)c2ccccc21`, the Ki in test [1] is 95 nM.

In the case of `Cc1c(C(=O)c2cccc3ccccc23)c2cccc3c2n1[C@@H](CN1CCOCC1)CO3`, in test [3], the KiL was 0.0072 µM. In test [4], the KiH turned out to be 0.027 nM.

Take `C1=C(CCN2CCOCC2)c2ccccc2/C1=C\c1cccc2ccccc12`: the inhibitory constant (Ki) in [1] came to 437 nM. Besides, the result in test [11] was Active.

The values are drawn from ChEMBL document CHEMBL5321212, “Design, synthesis, and evaluation of substituted alkylindoles that activate G protein-coupled receptors distinct from the cannabinoid CB1 and CB2 receptors” (Eur J Med Chem, 2023).
